Laboratory results taken from ChEMBL document CHEMBL1159121, “Synthesis, in vitro structure-activity relationship, and in vivo studies of 2-arylthiazolidine-4-carboxylic acid amides as anticancer agents” (Bioorg Med Chem, 2010).

Key:
[1] = tested on: UACC-62; assay: Growth inhibition of human UACC62 cells; type: functional
[2] = tested on: OVCAR-3; assay: Growth inhibition of human OVCAR-3 cells; type: functional
[3] = tested on: ACHN; assay: Growth inhibition of human ACHN cells; type: functional
[4] = tested on: SF-268; assay: Growth inhibition of human SF268 cells; type: functional
[5] = Growth inhibition of human Hs 578T cells; type: functional
[6] = tested on: UO-31; assay: Growth inhibition of human UO31 cells; type: functional
[7] = tested on: SNB-19; assay: Growth inhibition of human SNB19 cells; type: functional
[8] = tested on: UACC-257; assay: Growth inhibition of human UACC257 cells; type: functional
[9] = tested on: SW-620; assay: Growth inhibition of human SW620 cells; type: functional
[10] = tested on: HCT-116; assay: Growth inhibition of human HCT116 cells; type: functional
[11] = tested on: MDA-MB-231; assay: Growth inhibition of human MDA-MB-231 cells; type: functional
[12] = tested on: SF-539; assay: Growth inhibition of human SF539 cells; type: functional
[13] = tested on: U-251; assay: Growth inhibition of human U251 cells; type: functional
[14] = Antiproliferative activity against human WM164 cells after 48 hrs by SRB assay; type: functional, cell-based; details: WM164, 48 h
Summary of the method: (§1)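 Melanoma lines and control fibroblasts grown at 37 °C, 5% CO2, then exposed to a wide concentration range for 48 h in round-bottom 96-well plates. Fixed with 10% TCA, stained with SRB, protein read at 560 nm. IC50 (50% growth inhibition versus untreated) obtained by nonlinear regression.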

[15] = tested on: SK-MEL-5; assay: Growth inhibition of human SK-MEL-5 cells; type: functional
[16] = tested on: OVCAR-8; assay: Growth inhibition of human OVCAR8 cells; type: functional
[17] = tested on: HCC 2998; assay: Growth inhibition of human HCC2998 cells; type: functional
[18] = tested on: CCRF-CEM; assay: Growth inhibition of human CCRF-CEM cells; type: functional
[19] = tested on: HT-29; assay: Growth inhibition of human HT-29 cells; type: functional
[20] = Growth inhibition of human […] cells; type: functional
[21] = tested on: SNB-75; assay: Growth inhibition of human SNB75 cells; type: functional
[22] = tested on: NCI-H522; assay: Growth inhibition of human NCI-H522 cells; type: functional
[23] = tested on: HCT-15; assay: Growth inhibition of human HCT15 cells; type: functional
[24] = tested on: SN12C; assay: Growth inhibition of human SN12C cells; type: functional
[25] = tested on: RXF 393; assay: Growth inhibition of human RXF393 cells; type: functional
[26] = tested on: M14; assay: Growth inhibition of human M14 cells; type: functional
[27] = tested on: PC-3; assay: Growth inhibition of human PC3 cells; type: functional
[28] = tested on: COLO 205; assay: Growth inhibition of human COLO205 cells; type: functional
[29] = tested on: LOX IMVI; assay: Growth inhibition of human LOXIMVI cells; type: functional
[30] = tested on: SR; assay: Growth inhibition of human SR cells; type: functional
[31] = tested on: DU-145; assay: Growth inhibition of human DU145 cells; type: functional
[32] = tested on: NCI-H460; assay: Growth inhibition of human NCI-H460 cells; type: functional
[33] = Antiproliferative activity against mouse B16-F1 cells after 48 hrs by SRB assay; type: functional, cell-based; details: B16-F1, 48 h; summary of the method: as §1
[34] = tested on: EKVX; assay: Growth inhibition of human EKVX cells; type: functional
[35] = tested on: BT-549; assay: Growth inhibition of human BT549 cells; type: functional
[36] = tested on: HOP-62; assay: Growth inhibition of human HOP62 cells; type: functional
[37] = tested on: OVCAR-5; assay: Growth inhibition of human OVCAR5 cells; type: functional
[38] = tested on: SF-295; assay: Growth inhibition of human SF295 cells; type: functional
[39] = tested on: HL-60(TB); assay: Growth inhibition of human HL-60(TB) cells; type: functional
[40] = tested on: MOLT-4; assay: Growth inhibition of human MOLT4 cells; type: functional
[41] = tested on: IGROV-1; assay: Growth inhibition of human IGROV1 cells; type: functional
[42] = tested on: TK-10; assay: Growth inhibition of human TK10 cells; type: functional
[43] = tested on: SK-OV-3; assay: Growth inhibition of human SKOV3 cells; type: functional
[44] = read-out: LC50 (the source's name)

Work on `CCCCCCCCCCCCCCCCNC(=O)[C@@H]1CSC(c2ccc(NC(C)=O)cc2)N1` (mixture of isomers) yielded a GI50 [1] of 1080 nM, a TGI [1] of 2330 nM and a CC50 [1, 44] of 50200 nM. It also gave a GI50 [2] of 220 nM, a TGI [2] of 420 nM and a CC50 [2, 44] of 790 nM. The GI50 [3] was 210 nM, the TGI [3] was 470 nM and the CC50 [3, 44] was 1100 nM. The GI50 [4] was 160 nM, the TGI [4] was 310 nM and the CC50 [4, 44] was 600 nM. For the same molecule, the GI50 [5] was 180 nM, the TGI [5] was 380 nM and the CC50 [5, 44] was 780 nM. For the same molecule, the GI50 [6] was 190 nM, the TGI [6] was 340 nM and the CC50 [6, 44] was 6100 nM. It also gave a GI50 [7] of 190 nM, a TGI [7] of 400 nM and a CC50 [7, 44] of 820 nM. For the same molecule, the GI50 [8] was 1480 nM, the TGI [8] was 3160 nM and the CC50 [8, 44] was 6710 nM. For the same molecule, the GI50 [9] was 210 nM, the TGI [9] was 430 nM and the CC50 [9, 44] was 890 nM. The GI50 [10] was 180 nM, the TGI [10] was 330 nM and the CC50 [10, 44] was 600 nM. For the same molecule, the GI50 [11] was 180 nM, the TGI [11] was 320 nM and the CC50 [11, 44] was 590 nM. It also gave a GI50 [12] of 260 nM, a TGI [12] of 700 nM and a CC50 [12, 44] of 2810 nM. It also gave a GI50 [13] of 180 nM, a TGI [13] of 330 nM and a CC50 [13, 44] of 620 nM. It also gave an IC50 [14] of 1100 nM, a GI50 [15] of 750 nM and a TGI [15] of 2130 nM. The CC50 [15, 44] was 5130 nM, the GI50 [16] was 280 nM and the TGI [16] was 730 nM. It also gave a CC50 [16, 44] greater than 100000 nM, a GI50 [17] of 440 nM and a TGI [17] of 1810 nM. For the same molecule, the CC50 [17, 44] was 4580 nM, the GI50 [18] was 120 nM and the TGI [18] was 400 nM. For the same molecule, the CC50 [18, 44] was 13000 nM, the GI50 [19] was 230 nM and the TGI [19] was 480 nM. The CC50 [19, 44] was 1090 nM, the GI50 [20] was 220 nM and the TGI [20] was 560 nM. The CC50 [20, 44] was greater than 100000 nM, the GI50 [21] was 180 nM and the TGI [21] was 330 nM. It also gave a CC50 [21, 44] of 580 nM, a GI50 [22] of 3810 nM and a TGI [22] of 20700 nM. It also gave a CC50 [22, 44] greater than 100000 nM, a GI50 [23] of 1000 nM and a TGI [23] of 3220 nM. For the same molecule, the CC50 [23, 44] was 11900 nM, the GI50 [24] was 350 nM and the TGI [24] was 510 nM. It also gave a CC50 [24, 44] of 740 nM, a GI50 [25] of 200 nM and a TGI [25] of 350 nM. It also gave a CC50 [25, 44] of 620 nM, a GI50 [26] of 170 nM and a TGI [26] of 330 nM. The CC50 [26, 44] was 620 nM, the GI50 [27] was 170 nM and the TGI [27] was 340 nM. It also gave a CC50 [27, 44] of 640 nM, a GI50 [28] of 1910 nM and a CC50 [28, 44] greater than 100000 nM. It also gave a GI50 [29] of 140 nM, a TGI [29] of 300 nM and a CC50 [29, 44] of 830 nM. The GI50 [30] was 160 nM, the TGI [30] was 350 nM and the CC50 [30, 44] was 810 nM. It also gave a GI50 [31] of 270 nM, a TGI [31] of 630 nM and a CC50 [31, 44] of 2150 nM. For the same molecule, the GI50 [32] was 190 nM, the TGI [32] was 390 nM and the CC50 [32, 44] was 790 nM. The IC50 [33] was 2200 nM, the GI50 [34] was 300 nM and the TGI [34] was 880 nM. The CC50 [34, 44] was 4110 nM, the GI50 [35] was 180 nM and the TGI [35] was 330 nM. The CC50 [35, 44] was 630 nM, the GI50 [36] was 200 nM and the TGI [36] was 380 nM. For the same molecule, the CC50 [36, 44] was 700 nM, the GI50 [37] was 200 nM and the TGI [37] was 370 nM. For the same molecule, the CC50 [37, 44] was 670 nM, the GI50 [38] was 280 nM and the TGI [38] was 1060 nM. It also gave a CC50 [38, 44] of 4090 nM, a GI50 [39] of 170 nM and a TGI [39] of 370 nM. It also gave a CC50 [39, 44] of 790 nM, a GI50 [40] of 150 nM and a TGI [40] of 340 nM. It also gave a CC50 [40, 44] of 790 nM, a GI50 [41] of 170 nM and a TGI [41] of 340 nM. For the same molecule, the CC50 [41, 44] was 650 nM, the GI50 [42] was 650 nM and the TGI [42] was 2110 nM. The CC50 [42, 44] was 5400 nM, the GI50 [43] was 380 nM and the TGI [43] was 1130 nM. The CC50 [43, 44] was 3480 nM.
